Reference: ChEMBL document CHEMBL1124606, “Benzo- and pyrido-1,4-oxazepin-5-ones and -thiones: synthesis and structure-activity relationships of a new series of H1 antihistamines” (1989)

Columns and labels:
[1] = system: Cavia porcellus; experiment: Histamine induced lethality, at 60-min pretreatment time when 1 mg/kg compound was administered perorally in guinea pigs; type: functional; conditions: route oral
[2] = system: Cavia porcellus; experiment: Histamine induced lethality, at 30-min pretreatment time when 1 mg/kg compound was administered perorally in guinea pigs; type: functional; conditions: route oral
[3] = system: Cavia porcellus; experiment: Histamine induced lethality, at 60-min pretreatment time when 0.1 mg/kg compound was administered perorally in guinea pigs; type: functional; conditions: route oral
[4] = system: Felis catus; experiment: The compound dose required to elicit marked cortical slowing and spindling, when administarted intra venously in cats; type: functional
How it was run: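 Cats given test compound iv (0.001-20 mg/kg), with spontaneous EEG inspected after each dose for cortical slowing, synchrony and spindle-type activity. The sedative dose was the one producing marked slowing and spindling (synchrony). Values are mean ± SD over the number of experiments per compound.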

[5] = system: Cavia porcellus; experiment: Histamine induced lethality, at 60-min pretreatment time when 3 mg/kg compound was administered perorally in guinea pigs; type: functional; conditions: route oral
[6] = system: Cavia porcellus; experiment: Histamine induced lethality, at 60-min pretreatment time when 30 mg/kg compound was administered perorally in guinea pigs; type: functional; conditions: route oral
[7] = biological target: Histamine H1 receptor (Cavia porcellus) (UniProt P31389); experiment: Histamine induced lethality, at 30-min pretreatment time of 3 mg/kg i.p. in guinea pigs.; type: functional, organism-based; set-up: dose 3 mg/kg; conditions: at 3 mg/kg
[8] = system: Cavia porcellus; experiment: Histamine induced lethality, at 30-min pretreatment time when 30 mg/kg compound was administered intra peritoneally in guinea pigs; type: functional
[9] = system: Cavia porcellus; experiment: Histamine induced lethality, at 30-min pretreatment time when 1 mg/kg compound was administered intra peritoneally in guinea pigs; type: functional
[10] = system: Felis catus; experiment: The compound dose required for 50% block of H1 histamine activity, when administarted intra venously in cats; type: functional
How it was run: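 Cats given test compound iv (0.001-20 mg/kg), with blood pressure recorded continuously. Histamine 0.5 μg/kg iv was given to induce hypotension, before and 5, 10 and 20 min after each dose. The antihistaminic dose was the one inhibiting the histamine response by >50%. Values are mean ± SD over the number of experiments per compound.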

[11] = biological target: Histamine H1 receptor (Cavia porcellus) (UniProt P31389); experiment: Histamine induced lethality, at 60-min pretreatment time of 0.1 mg/kg p.o. in guinea pigs.; type: functional, organism-based; set-up: dose 0.1 mg/kg; conditions: at 0.1 mg/kg
[12] = species: Cavia porcellus; experiment: Effective dose that protects guinea pigs against histamine induced lethality at 6 hours pretreatment time; type: functional
How it was run: (§1)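 Survival at 24 h after challenge was scored as protection. Groups of 5–10 animals per treatment; ED50 was calculated by the Litchfield–Wilcoxon method or by computer probit analysis.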

[13] = species: Cavia porcellus; experiment: Effective dose that protects guinea pigs against histamine induced lethality, at 1 hour pretreatment time; type: functional; how it was run: as §1
[14] = system: Cavia porcellus; experiment: Histamine induced lethality, at 30-min pretreatment time when 30 mg/kg compound was administered intra peritoneallyn guinea pigs; type: functional
[15] = system: Cavia porcellus; experiment: Histamine induced lethality, at 30-min pretreatment time when 0.3 mg/kg compound was administered intra peritoneally in guinea pigs; type: functional
[16] = system: Cavia porcellus; experiment: Histamine induced lethality, at 30-min pretreatment time when 3 mg/kg compound was administered intra peritoneally in guinea pigs; type: functional
[17] = system: Cavia porcellus; experiment: Histamine induced lethality, at 60-min pretreatment time when 0.3 mg/kg compound was administered perorally in guinea pigs; type: functional; conditions: route oral

Chain of Histamine H1 receptor (Cavia porcellus) (P31389 whole entry): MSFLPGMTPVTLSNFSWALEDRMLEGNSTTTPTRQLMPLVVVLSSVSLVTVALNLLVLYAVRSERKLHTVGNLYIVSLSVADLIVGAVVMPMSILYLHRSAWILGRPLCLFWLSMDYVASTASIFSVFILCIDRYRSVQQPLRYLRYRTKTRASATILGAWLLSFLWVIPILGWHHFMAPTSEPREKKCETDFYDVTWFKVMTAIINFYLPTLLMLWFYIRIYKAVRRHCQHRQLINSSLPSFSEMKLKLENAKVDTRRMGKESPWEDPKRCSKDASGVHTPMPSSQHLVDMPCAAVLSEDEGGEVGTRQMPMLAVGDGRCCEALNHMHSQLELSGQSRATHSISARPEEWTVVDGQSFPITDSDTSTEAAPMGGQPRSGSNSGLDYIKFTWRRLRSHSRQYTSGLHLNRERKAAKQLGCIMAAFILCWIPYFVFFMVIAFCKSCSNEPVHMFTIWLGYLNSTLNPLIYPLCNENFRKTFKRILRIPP

Compound	Dose [4] [mg/kg]	Survival [7] [%]	survival at 30 mg/kg [8] [%]	Dose [10] [mg/kg]	Survival [11] [%]	ED50 [12] [mg/kg]	ED50 [13] [mg/kg]	other results
CN(C)CCC1CN(C)C(=S)c2ccccc2O1 (stereo not drawn)	>20	–	–	–	–	–	–	survival at 1 mg/kg [1]: 0%; survival at 1 mg/kg [2]: 50%; survival at 0.1 mg/kg [3]: 100%; survival at 3 mg/kg [5]: 0%; survival at 30 mg/kg [6]: 100%
CN(C)CCC1CN(C)C(=O)c2cnccc2O1 (stereo not drawn)	–	67	100	–	–	–	–	survival at 1 mg/kg [9]: 33%
CN(C)CCC1CN(C)C(=S)c2cc(Cl)cnc2O1 (stereo not drawn)	>20	–	–	0.5	100	0.6	0.04	–
CN1CC(CCN2CCC2)Oc2ncc(Cl)cc2C1=O (stereo not drawn)	>20	–	–	0.06	100	0.8	0.04	–
CN(C)CCC1CN(C)C(=O)c2cc3ccccc3nc2O1 (stereo not drawn)	–	100	–	–	–	–	–	survival at 1 mg/kg [9]: 0%
CN(C)CCC1CN(C)C(=S)c2cnccc2O1 (stereo not drawn)	–	100	100	–	–	–	–	survival at 1 mg/kg [9]: 0%
CN(C)CCC1CN(C)C(=O)c2cccnc2S1 (stereo not drawn)	–	0	–	–	–	–	–	survival at 30 mg/kg [14]: 67%
CN(C)CCC1CN(C)C(=S)c2cc3ccccc3cc2O1 (stereo not drawn)	>20	67	100	0.5	–	–	–	survival at 0.3 mg/kg [15]: 100%
CN1CC(CCN2CCC2)Oc2ncc(Cl)cc2C1=S (stereo not drawn)	>20	–	–	0.005	100	0.02	0.02	–
CN(C)CCC1CN(C)C(=S)c2ccc3ccccc3c2O1 (stereo not drawn)	–	–	100	–	–	–	–	survival at 3 mg/kg [16]: 33%
CN(C)CCC(c1ccc(Br)cc1)c1ccccn1 (stereo not drawn) [BROMPHENIRAMINE]	1.7	–	–	1.3	40	2.5	0.08	survival at 0.3 mg/kg [17]: 100%
CN(C)CCC1CN(C)C(=S)c2cccnc2S1 (stereo not drawn)	–	–	100	–	–	–	–	survival at 3 mg/kg [16]: 0%
CN(C)CCC1CN(C)C(=S)c2cccnc2O1 (stereo not drawn) [ROCASTINE]	>20	–	–	0.5	50	6	0.12	survival at 0.3 mg/kg [17]: 100%
CN1CC(CCN2CCC2)Oc2ncccc2C1=O (stereo not drawn)	>20	–	–	0.6	67	6	0.13	survival at 0.3 mg/kg [17]: 100%
